Results as given in ChEMBL document CHEMBL4689842, “EUbOPEN Chemogenomics Library wave 1” (2021).

System: HEK-293T
Experiment: Multiplex assay against HEK293T;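 on Population Tubulin-Different-Phenotype (%): share of the cells with healthy nuclei that show this phenotype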
Assay type: toxicity, cell-based
Conditions: human
In short: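 Compound was added to live cells that had been stained at seeding with Hoechst33342, BioTracker Green Microtubule Cytoskeleton Dye, MitoTracker Red and Annexin V Alexa Fluor 680, and imaging followed on a CQ1 microscope at 37°C and 5% CO2. CellPathfinder machine-learning gating divided cells into Hoechst high-intensity objects or normal cells, normal cells into healthy, pyknosed or fragmented nuclei, and pyknosed cells into mitotic or apoptotic. Tubulin, mitochondrial-mass and membrane-permeability phenotypes are per cents of healthy-nucleus cells.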

[1] = 12 h, 1 µM, compound concentration 1 uM, replicate 1
[2] = 12 h, 1 µM, compound concentration 1 uM, replicate 2
[3] = 12 h, 10 µM, compound concentration 10 uM, replicate 1
[4] = 12 h, 10 µM, compound concentration 10 uM, replicate 2
[5] = 24 h, 1 µM, compound concentration 1 uM, replicate 1
[6] = 24 h, 1 µM, compound concentration 1 uM, replicate 2
[7] = 24 h, 10 µM, compound concentration 10 uM, replicate 1
[8] = 24 h, 10 µM, compound concentration 10 uM, replicate 2
[9] = 48 h, 1 µM, compound concentration 1 uM, replicate 1
[10] = 48 h, 1 µM, compound concentration 1 uM, replicate 2
[11] = 48 h, 10 µM, compound concentration 10 uM, replicate 1
[12] = 48 h, 10 µM, compound concentration 10 uM, replicate 2

## CC(C)(C)c1cnc(CSc2cnc(NC(=O)C3CCNCC3)s2)o1 [BMS-387032]
[1]
  Population Apoptotic (%): 25%
  Population Fragmented Nuclei (%): 21%
  Population Healthy Nuclei (%): 51%
  Population Hoechst High Intensity Objects (%): 19%
  Population Membrane Permeable-Phenotype (%): 3%
  Population Mitochondria Different-Phenotype (%): 8%
  Population Mitotic Cells (%): 74%
  Population Normal (%): 80%
  Population Pyknosed Nuclei (%): 27%
  Population Tubulin-Different-Phenotype (%): 4%
  Total Cell Count: 507
[2]
  Population Apoptotic (%): 21%
  Population Fragmented Nuclei (%): 4%
  Population Healthy Nuclei (%): 85%
  Population Hoechst High Intensity Objects (%): 4%
  Population Membrane Permeable-Phenotype (%): 1%
  Population Mitochondria Different-Phenotype (%): 25%
  Population Mitotic Cells (%): 78%
  Population Normal (%): 95%
  Population Pyknosed Nuclei (%): 10%
  Population Tubulin-Different-Phenotype (%): 13%
  Total Cell Count: 981
[3]
  Population Apoptotic (%): 23%
  Population Fragmented Nuclei (%): 15%
  Population Healthy Nuclei (%): 51%
  Population Hoechst High Intensity Objects (%): 21%
  Population Membrane Permeable-Phenotype (%): 4%
  Population Mitochondria Different-Phenotype (%): 17%
  Population Mitotic Cells (%): 76%
  Population Normal (%): 78%
  Population Pyknosed Nuclei (%): 33%
  Population Tubulin-Different-Phenotype (%): 27%
  Total Cell Count: 549
[4]
  Population Apoptotic (%): 24%
  Population Fragmented Nuclei (%): 2%
  Population Healthy Nuclei (%): 86%
  Population Hoechst High Intensity Objects (%): 10%
  Population Membrane Permeable-Phenotype (%): 1%
  Population Mitochondria Different-Phenotype (%): 42%
  Population Mitotic Cells (%): 75%
  Population Normal (%): 90%
  Population Pyknosed Nuclei (%): 10%
  Population Tubulin-Different-Phenotype (%): 58%
  Total Cell Count: 880
[5]
  Population Apoptotic (%): 27%
  Population Fragmented Nuclei (%): 21%
  Population Healthy Nuclei (%): 53%
  Population Hoechst High Intensity Objects (%): 20%
  Population Membrane Permeable-Phenotype (%): 6%
  Population Mitochondria Different-Phenotype (%): 9%
  Population Mitotic Cells (%): 72%
  Population Normal (%): 79%
  Population Pyknosed Nuclei (%): 24%
  Population Tubulin-Different-Phenotype (%): 9%
  Total Cell Count: 451
[6]
  Population Apoptotic (%): 22%
  Population Fragmented Nuclei (%): 6%
  Population Healthy Nuclei (%): 87%
  Population Hoechst High Intensity Objects (%): 8%
  Population Membrane Permeable-Phenotype (%): 1%
  Population Mitochondria Different-Phenotype (%): 22%
  Population Mitotic Cells (%): 77%
  Population Normal (%): 91%
  Population Pyknosed Nuclei (%): 5%
  Population Tubulin-Different-Phenotype (%): 17%
  Total Cell Count: 934
[7]
  Population Apoptotic (%): 27%
  Population Fragmented Nuclei (%): 16%
  Population Healthy Nuclei (%): 45%
  Population Hoechst High Intensity Objects (%): 23%
  Population Membrane Permeable-Phenotype (%): 1%
  Population Mitochondria Different-Phenotype (%): 34%
  Population Mitotic Cells (%): 72%
  Population Normal (%): 76%
  Population Pyknosed Nuclei (%): 38%
  Population Tubulin-Different-Phenotype (%): 30%
  Total Cell Count: 494
[8]
  Population Apoptotic (%): 31%
  Population Fragmented Nuclei (%): 3%
  Population Healthy Nuclei (%): 83%
  Population Hoechst High Intensity Objects (%): 14%
  Population Membrane Permeable-Phenotype (%): 0%
  Population Mitochondria Different-Phenotype (%): 54%
  Population Mitotic Cells (%): 68%
  Population Normal (%): 85%
  Population Pyknosed Nuclei (%): 13%
  Population Tubulin-Different-Phenotype (%): 61%
  Total Cell Count: 828

## CCC(=O)O[C@]1(C(=O)SCF)[C@H](C)C[C@H]2[C@@H]3C[C@H](F)C4=CC(=O)C=C[C@]4(C)[C@@]3(F)[C@@H](O)C[C@@]21C [FLUTICASONE PROPIONATE]
[1]
  Population Apoptotic (%): 51%
  Population Fragmented Nuclei (%): 10%
  Population Healthy Nuclei (%): 33%
  Population Hoechst High Intensity Objects (%): 11%
  Population Membrane Permeable-Phenotype (%): 0%
  Population Mitochondria Different-Phenotype (%): 87%
  Population Mitotic Cells (%): 48%
  Population Normal (%): 88%
  Population Pyknosed Nuclei (%): 56%
  Population Tubulin-Different-Phenotype (%): 52%
  Total Cell Count: 253
[2]
  Population Apoptotic (%): 9%
  Population Fragmented Nuclei (%): 4%
  Population Healthy Nuclei (%): 46%
  Population Hoechst High Intensity Objects (%): 2%
  Population Membrane Permeable-Phenotype (%): 7%
  Population Mitochondria Different-Phenotype (%): 13%
  Population Mitotic Cells (%): 90%
  Population Normal (%): 97%
  Population Pyknosed Nuclei (%): 48%
  Population Tubulin-Different-Phenotype (%): 19%
  Total Cell Count: 273
[3]
  Population Apoptotic (%): 68%
  Population Fragmented Nuclei (%): 11%
  Population Healthy Nuclei (%): 32%
  Population Hoechst High Intensity Objects (%): 15%
  Population Membrane Permeable-Phenotype (%): 1%
  Population Mitochondria Different-Phenotype (%): 89%
  Population Mitotic Cells (%): 31%
  Population Normal (%): 84%
  Population Pyknosed Nuclei (%): 56%
  Population Tubulin-Different-Phenotype (%): 78%
  Total Cell Count: 203
[4]
  Population Apoptotic (%): 25%
  Population Fragmented Nuclei (%): 4%
  Population Healthy Nuclei (%): 27%
  Population Hoechst High Intensity Objects (%): 6%
  Population Membrane Permeable-Phenotype (%): 8%
  Population Mitochondria Different-Phenotype (%): 54%
  Population Mitotic Cells (%): 74%
  Population Normal (%): 93%
  Population Pyknosed Nuclei (%): 68%
  Population Tubulin-Different-Phenotype (%): 60%
  Total Cell Count: 187
[5]
  Population Apoptotic (%): 59%
  Population Fragmented Nuclei (%): 10%
  Population Healthy Nuclei (%): 41%
  Population Hoechst High Intensity Objects (%): 17%
  Population Membrane Permeable-Phenotype (%): 6%
  Population Mitochondria Different-Phenotype (%): 68%
  Population Mitotic Cells (%): 40%
  Population Normal (%): 82%
  Population Pyknosed Nuclei (%): 48%
  Population Tubulin-Different-Phenotype (%): 40%
  Total Cell Count: 273
[6]
  Population Apoptotic (%): 7%
  Population Fragmented Nuclei (%): 3%
  Population Healthy Nuclei (%): 67%
  Population Hoechst High Intensity Objects (%): 1%
  Population Mitochondria Different-Phenotype (%): 12%
  Population Mitotic Cells (%): 92%
  Population Normal (%): 98%
  Population Pyknosed Nuclei (%): 29%
  Population Tubulin-Different-Phenotype (%): 22%
  Total Cell Count: 322
[7]
  Population Apoptotic (%): 61%
  Population Fragmented Nuclei (%): 15%
  Population Healthy Nuclei (%): 33%
  Population Hoechst High Intensity Objects (%): 15%
  Population Membrane Permeable-Phenotype (%): 0%
  Population Mitochondria Different-Phenotype (%): 80%
  Population Mitotic Cells (%): 38%
  Population Normal (%): 84%
  Population Pyknosed Nuclei (%): 50%
  Population Tubulin-Different-Phenotype (%): 67%
  Total Cell Count: 237
[8]
  Population Apoptotic (%): 44%
  Population Fragmented Nuclei (%): 11%
  Population Healthy Nuclei (%): 44%
  Population Hoechst High Intensity Objects (%): 3%
  Population Membrane Permeable-Phenotype (%): 8%
  Population Mitochondria Different-Phenotype (%): 43%
  Population Mitotic Cells (%): 55%
  Population Normal (%): 96%
  Population Pyknosed Nuclei (%): 44%
  Population Tubulin-Different-Phenotype (%): 53%
  Total Cell Count: 226
[9]
  Population Apoptotic (%): 50%
  Population Fragmented Nuclei (%): 14%
  Population Healthy Nuclei (%): 50%
  Population Hoechst High Intensity Objects (%): 14%
  Population Membrane Permeable-Phenotype (%): 2%
  Population Mitochondria Different-Phenotype (%): 34%
  Population Mitotic Cells (%): 50%
  Population Normal (%): 85%
  Population Pyknosed Nuclei (%): 35%
  Population Tubulin-Different-Phenotype (%): 28%
  Total Cell Count: 348
[10]
  Population Apoptotic (%): 9%
  Population Fragmented Nuclei (%): 4%
  Population Healthy Nuclei (%): 81%
  Population Hoechst High Intensity Objects (%): 2%
  Population Membrane Permeable-Phenotype (%): 5%
  Population Mitochondria Different-Phenotype (%): 3%
  Population Mitotic Cells (%): 90%
  Population Normal (%): 97%
  Population Pyknosed Nuclei (%): 13%
  Population Tubulin-Different-Phenotype (%): 23%
  Total Cell Count: 621
[11]
  Population Apoptotic (%): 67%
  Population Fragmented Nuclei (%): 15%
  Population Healthy Nuclei (%): 51%
  Population Hoechst High Intensity Objects (%): 12%
  Population Membrane Permeable-Phenotype (%): 10%
  Population Mitochondria Different-Phenotype (%): 60%
  Population Mitotic Cells (%): 32%
  Population Normal (%): 87%
  Population Pyknosed Nuclei (%): 33%
  Population Tubulin-Different-Phenotype (%): 55%
  Total Cell Count: 278
[12]
  Population Apoptotic (%): 28%
  Population Fragmented Nuclei (%): 7%
  Population Healthy Nuclei (%): 74%
  Population Hoechst High Intensity Objects (%): 5%
  Population Membrane Permeable-Phenotype (%): 9%
  Population Mitochondria Different-Phenotype (%): 22%
  Population Mitotic Cells (%): 71%
  Population Normal (%): 94%
  Population Pyknosed Nuclei (%): 18%
  Population Tubulin-Different-Phenotype (%): 52%
  Total Cell Count: 330
